# Experimental data: publication PMC4361481 (Journal of Biomolecular Screening, 2015)
# Legend:
# H3K27me3 [1] = test: H3K27me3 HCA assay, MDA-MB-231 cells, 384-well format; type: cell-based; settings: MDA-MB-231, 3 days
# Outline: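 MDA-MB-231 cells were plated in 384-well plates 24 h before compound, diluted in medium from a 10 mM DMSO stock (final DMSO ≤0.6%). Treatment was 3 µM over a time course or a concentration series for 3 days, at 37 °C, 5% CO2. H3K27me3 immunofluorescence used PFA fixation and Triton permeabilization, primary antibody 16 h at 4 °C, plus Hoechst. Confocal imaging averaged about 1500–2000 nuclei; triplicates, % of DMSO control.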
# MDA-MB-231 cells = test: Number of analyzed nuclei; type: cell-based; settings: MDA-MB-231, 3 days, maximal effect, concentration not given
# Outline: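 Proliferation was read from the same 3-day high-content assay in 384-well plates at 37 °C, 5% CO2. Nuclei were counted in the Hoechst (4 µg/mL) DNA channel. Segmentation used a gray-level threshold and minimum/maximum nuclear diameter set on DMSO-treated controls, which excluded debris. Total nuclei per well served as cell number and were expressed as % of DMSO control, in triplicate.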
# H3K27me3 [2] = settings: mutant EZH2-bearing lymphoma cells; cited from earlier work
SMILES,"global H3K27me3 level at maximum reduction, % of DMSO control (H3K27me3 [1])","cell number, % of DMSO control (MDA-MB-231 cells)",time at which loss of H3K27me3 was apparent (H3K27me3 [2]),time required for full effects on H3K27me3 (H3K27me3 [2])
"Nc1nccc2c1ncn2C1C=C(CO)C(O)C1O (stereo not shown) [DZNep, 3-deazaneplanocin A]",65%,45%,–,–
Cc1cc(C)c(CNC(=O)c2cc(-c3ccc(CN4CCOCC4)cc3)cc3c2cnn3C2CCCC2)c(=O)[nH]1 [EPZ005687],–,–,24 h,up to 5 days
